# Test results reported in ChEMBL document CHEMBL3352728, “Synthesis and biological evaluation of 1,2,3-triazole linked aminocombretastatin conjugates as mitochondrial mediated apoptosis inducers” (Bioorg Med Chem, 2014).
# The source made the active and inactive calls. No cut-off for these calls is given here.
# Legend:
# A549 [1] = assay: Induction of cell cycle arrest in human A549 cells assessed as accumulation at G0/G1 phase at 50 nM after 48 hrs by propidium iodide staining based flow cytometry (reference value: 87.75%); type: functional
# ACHN = assay: Cytotoxicity against human ACHN cells after 48 hrs by MTT assay; type: functional, cell-based
# How it was run: (§1)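 MTT assay. Cells seeded at 1×10^4 per well in DMEM with 10% FBS and grown 24 h at 37 °C under CO2. Compounds diluted in medium, vehicle control included, 48 h exposure. MTT (5 mg/mL stock) added for 4 h, formazan dissolved in DMSO, absorbance read at 570 nm. IC50 taken as the average of three independent experiments.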
# A549 [2] = assay: Induction of cell cycle arrest in human A549 cells assessed as accumulation at subG1 phase at 50 nM after 48 hrs by propidium iodide staining based flow cytometry (reference value: 1.41%); type: functional
# Tubulin (Homo sapiens) [3] = target: T1, Tubulin (Homo sapiens) (UniProt P68371+Q9H4B7+P0DPH7+P68366+Q13509+Q71U36+P04350+Q3ZCM7+P07437+P68363+Q9BQE3+Q6PEY2+Q13885+Q9BVA1+Q9BUF5); assay: Binding affinity to tubulin (unknown origin) incubated for 60 mins by colchicine competition assay; type: protein-complex assay
# How it was run: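 Tubulin (3 μM) incubated with test agents (5, 10, 15, 20 μM) with and without 3 μM colchicine in 30 mM Tris buffer, 60 min at 37 °C. Tubulin–colchicine fluorescence read at ex 350/em 435 nm. Compound-alone signal subtracted from the compound+colchicine signal, Tris blank subtracted, values normalized to DMSO control. CA-4 positive control, taxol negative control.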
# A549 [4] = assay: Induction of microtubule network disruption in human A549 cells at 25 nM incubated for 48 hrs by immunohistochemistry; type: cell-based
# How it was run: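 A549 cells on glass coverslips exposed to 25 nM for 48 h, with CA-4 at 25 nM in parallel. Fixed in 3% paraformaldehyde/0.02% glutaraldehyde and permeabilized in methanol overnight at 4 °C. Blocked with 1% BSA, stained with mouse anti-tubulin primary and FITC-labelled anti-mouse IgG, and examined by fluorescence microscopy for microtubule network integrity.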
# A549 [5] = assay: Induction of cell cycle arrest in human A549 cells assessed as accumulation at G2/M phase at 50 nM after 48 hrs by propidium iodide staining based flow cytometry (reference value: 6.15%); type: functional
# HeLa = assay: Cytotoxicity against human HeLa cells after 48 hrs by MTT assay; type: functional, cell-based; how it was run: as §1
# A549 [6] = assay: Cytotoxicity against human A549 cells after 48 hrs by MTT assay; type: functional, cell-based; details: A549, 48 h; how it was run: as §1
# A549 [7] = assay: Induction of cell cycle arrest in human A549 cells assessed as accumulation at S phase at 50 nM after 48 hrs by propidium iodide staining based flow cytometry (reference value: 4.69%); type: functional
# HepG2 = assay: Cytotoxicity against human HepG2 cells after 48 hrs by MTT assay; type: functional, cell-based; details: HepG2, 48 h; how it was run: as §1
# MCF7 = assay: Cytotoxicity against human MCF7 cells after 48 hrs by MTT assay; type: functional, cell-based; details: MCF7, 48 h; how it was run: as §1
# A549 [8] = assay: Induction of mitochondrial membrane potential loss in human A549 cells at 25 nM incubated for 48 hrs by JC1 dye staining based fluorescence assay; type: functional, cell-based
# How it was run: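 A549 cells exposed to 25 nM for 48 h, then loaded with JC-1 for 20 min at 37 °C. JC-1 green monomer emission (525 nm) compared with red aggregate emission (590 nm) to read depolarization. CA-4 at 25 nM included.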
# A549 [9] = assay: Induction of ROS generation in human A549 cells at 25 nM incubated for 48 hrs by DCFH-DA staining based fluorescence assay; type: functional, cell-based
# How it was run: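 A549 cells exposed to 25 nM for 48 h, then loaded with 5 μM DCFH-DA for 30 min at 37 °C. DCF fluorescence read at ex 485/em 530 nm. CA-4 at 25 nM run in parallel.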
# A549 [10] = assay: Induction of apoptosis in human A549 cells assessed as nuclear fragmentation at 25 nM incubated for 48 hrs by Hoechst staining based fluorescent microscopy; type: functional, cell-based
# How it was run: (§2)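 A549 cells, 10,000 per coverslip, cultured 24 h, then exposed to 25 nM for 48 h. Stained with Hoechst 33258 (0.5 mg/mL) for 30 min at 37 °C and washed in PBS. Random fields imaged by fluorescence microscopy and scored qualitatively for chromatin condensation, nuclear fragmentation and apoptotic bodies.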
# A549 [11] = assay: Induction of apoptosis in human A549 cells assessed as caspase-3 activation at 50 nM incubated for 48 hrs by ELISA method; type: functional
# How it was run: (§3)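 A549 cells treated 48 h at 25 or 50 nM, with CA-4 at 50 nM as reference. Cells pelleted, PBS-washed, lysed 15 min and centrifuged. Supernatant assayed with a colorimetric caspase-3 kit. Mean ± SD from two experiments, each in triplicate.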
# A549 [12] = assay: Induction of cell cycle arrest in human A549 cells assessed as accumulation at subG1 phase at 25 nM after 48 hrs by propidium iodide staining based flow cytometry (reference value: 1.41%); type: functional
# A549 [13] = assay: Induction of DNA fragmentation in human A549 cells at 25 nM incubated for 48 hrs by agarose gel electrophoresis method; type: functional, cell-based
# How it was run: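 A549 cells (1×10^6) plated for 24 h, then exposed to 25 nM for 48 h. Cells pelleted and lysed. Lysate treated with SDS and RNase A for 2 h at 56 °C, then proteinase K for 2 h at 37 °C. DNA precipitated with ammonium acetate and cold ethanol, redissolved in TE buffer, and laddering run on 2% agarose gel.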
# Tubulin = assay: Inhibition of tubulin (unknown origin) polymerization incubated for 1 hr by fluorescence assay; type: protein-complex assay, Homo sapiens
# A549 [14] = assay: Induction of cell cycle arrest in human A549 cells assessed as accumulation at S phase at 25 nM after 48 hrs by propidium iodide staining based flow cytometry (reference value: 4.69%); type: functional
# A549 [15] = assay: Induction of apoptosis in human A549 cells assessed as apoptotic bodies level at 25 nM incubated for 48 hrs by Hoechst staining based fluorescent microscopy; type: functional, cell-based; how it was run: as §2
# A549 [16] = assay: Induction of cell cycle arrest in human A549 cells assessed as accumulation at G0/G1 phase at 25 nM after 48 hrs by propidium iodide staining based flow cytometry (reference value: 87.75%); type: functional
# A549 [17] = assay: Induction of cell cycle arrest in human A549 cells assessed as accumulation at G2/M phase at 25 nM after 48 hrs by propidium iodide staining based flow cytometry (reference value: 6.15%); type: functional
# Tubulin (Homo sapiens) [18] = target: T1, Tubulin (Homo sapiens); assay: Inhibition of tubulin (unknown origin) polymerization at 3 uM incubated for 1 hr by fluorescence assay; type: protein-complex assay
# How it was run: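 Fluorescence-reporter tubulin polymerization kit. PEM buffer with […], compounds at 3 μM final concentration. Fluorescence followed at ex 360/em 420 nm for 1 h at 37 °C. CA-4 positive control. Mean ± SD from two experiments, each in triplicate.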
# A549 [19] = assay: Induction of apoptosis in human A549 cells assessed as caspase-3 activation at 25 nM incubated for 48 hrs by ELISA method; type: functional; how it was run: as §3
# A549 [20] = assay: Induction of apoptosis in human A549 cells assessed as chromatin condensation at 25 nM incubated for 48 hrs by Hoechst staining based fluorescent microscopy; type: functional, cell-based; how it was run: as §2
SMILES,IC50 (ACHN) [nM],IC50 (HeLa) [nM],IC50 (A549 [6]) [nM],IC50 (HepG2) [nM],IC50 (MCF7) [nM],other results
COc1ccc(/C=C\c2cc(OC)c(OC)c(OC)c2)cc1O [COMBRETASTATIN A4],5,18,52,–,–,Activity (A549 [1]): 61.32%; Activity (A549 [2]): 4.11%; Activity (Tubulin (Homo sapiens) [3]): Active; Activity (A549 [4]): Active; Activity (A549 [5]): 26.48%; Activity (A549 [7]): 8.09%
COc1ccc(/C=C\c2cc(OC)c(OC)c(OC)c2)c(NC(=O)c2cn(Cc3cc(OC)c(OC)c(OC)c3)nn2)c1O,5130,770,830,1700,2400,–
COc1cccc(Cn2cc(C(=O)Nc3cc(/C=C\c4cc(OC)c(OC)c(OC)c4)ccc3OC)nn2)c1,5270,1140,1860,1800,1610,–
COc1ccc(/C=C\c2cc(OC)c(OC)c(OC)c2)cc1NC(=O)c1cn(Cc2cc(OC)c(OC)c(OC)c2)nn1,2040,190,89,620,1510,–
CC(=O)O[C@H]1C(=O)[C@@]2(C)[C@H]([C@H](OC(=O)c3ccccc3)[C@]3(O)C[C@H](OC(=O)[C@H](O)[C@@H](NC(=O)c4ccccc4)c4ccccc4)C(C)=C1C3(C)C)[C@]1(OC(C)=O)CO[C@@H]1C[C@@H]2O,–,–,–,–,–,Activity (Tubulin (Homo sapiens) [3]): inactive
COc1ccc(/C=C\c2cc(OC)c(OC)c(OC)c2)c(NC(=O)c2cn(Cc3ccc(F)cc3)nn2)c1O,3390,330,568,354,1860,–
COc1ccc(/C=C\c2cc(OC)c(OC)c(OC)c2)cc1NC(=O)c1cn(Cc2cccc(Oc3ccccc3)c2)nn1,5740,3230,2570,3720,4190,–
COc1ccc(/C=C\c2cc(OC)c(OC)c(OC)c2)c(NC(=O)c2cn(Cc3cccc(Oc4ccccc4)c3)nn2)c1O,7410,5010,3630,4680,4260,–
COc1cccc(Cn2cc(C(=O)Nc3cc(/C=C\c4cc(OC)c(OC)c(OC)c4)cc(OC)c3OC)nn2)c1,2890,570,406,513,1270,–
COc1cc(/C=C\c2cc(OC)c(OC)c(OC)c2)cc(NC(=O)c2cn(Cc3cc(OC)c(OC)c(OC)c3)nn2)c1OC,4760,720,181,3390,1380,–
COc1ccc(Cn2cc(C(=O)Nc3cc(/C=C\c4cc(OC)c(OC)c(OC)c4)cc(OC)c3OC)nn2)cc1,1700,81,44,98,818,Activity (A549 [8]): Active; Activity (A549 [9]): Active; Activity (A549 [10]): Active; fold change (FC) (A549 [11]): 3; Activity (A549 [1]): 62.01%; Activity (A549 [12]): 1.2%; Activity (A549 [2]): 3.46%; Activity (A549 [13]): Active; IC50 (Tubulin): 950 nM; Activity (A549 [14]): 7.84%; Activity (A549 [15]): Active; Activity (A549 [16]): 69.59%; Activity (A549 [17]): 21.37%; inhibition (Tubulin (Homo sapiens) [18]): 70.9%; fold change (FC) (A549 [19]): 3; Activity (Tubulin (Homo sapiens) [3]): Active; Activity (A549 [4]): Active; Activity (A549 [20]): Active; Activity (A549 [5]): 26.63%; Activity (A549 [7]): 7.9%
COc1ccc(Cn2cc(C(=O)Nc3c(/C=C\c4cc(OC)c(OC)c(OC)c4)ccc(OC)c3O)nn2)cc1,5890,3540,1450,1200,2620,–
COc1cc(/C=C\c2cc(OC)c(OC)c(OC)c2)cc(NC(=O)c2cn(Cc3ccc(F)cc3)nn2)c1OC,3090,320,66,1360,897,–
COc1ccc(Cn2cc(C(=O)Nc3cc(/C=C\c4cc(OC)c(OC)c(OC)c4)ccc3OC)nn2)cc1,3310,2950,2140,2080,3720,–
COc1cc(/C=C\c2cc(OC)c(OC)c(OC)c2)cc(NC(=O)c2cn(Cc3cccc(Oc4ccccc4)c3)nn2)c1OC,6610,5880,2680,3990,4260,–
COc1ccc(/C=C\c2cc(OC)c(OC)c(OC)c2)cc1NC(=O)c1cn(Cc2ccc(F)cc2)nn1,1660,68,53,58,597,Activity (A549 [8]): Active; Activity (A549 [9]): Active; Activity (A549 [10]): Active; fold change (FC) (A549 [11]): 3; Activity (A549 [1]): 61.99%; Activity (A549 [12]): 1.52%; Activity (A549 [2]): 4.36%; Activity (A549 [13]): Active; IC50 (Tubulin): 1160 nM; Activity (A549 [14]): 5.49%; Activity (A549 [15]): Active; Activity (A549 [16]): 75.42%; Activity (A549 [17]): 17.57%; inhibition (Tubulin (Homo sapiens) [18]): 66.8%; fold change (FC) (A549 [19]): 3; Activity (Tubulin (Homo sapiens) [3]): Active; Activity (A549 [4]): Active; Activity (A549 [20]): Active; Activity (A549 [5]): 25.73%; Activity (A549 [7]): 7.93%
COc1cccc(Cn2cc(C(=O)Nc3c(/C=C\c4cc(OC)c(OC)c(OC)c4)ccc(OC)c3O)nn2)c1,9510,4570,1620,1950,1940,–
